Measurements as given in ChEMBL document CHEMBL1629474, “Massive screening yields novel and selective Trypanosoma cruzi triosephosphate isomerase dimer-interface-irreversible inhibitors with anti-trypanosomal activity” (Eur J Med Chem, 2010).
Activity calls are given as the source filed them. How the calls were made is not given here.

Legend:
[1] = test system: Trypanosoma cruzi; experiment: Antiparasitic activity against Trypanosoma cruzi T2 epimastigotes assessed as growth inhibition at 25 uM after 5 days; assay type: functional
Outline: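 Late-log epimastigotes were grown axenically at 28 °C in BHI-tryptose with 5% fetal calf serum and seeded at 2×10^6/mL in medium containing compound (DMSO stock; final DMSO ≤1%, 1% DMSO control). Growth was read as A590 at day 0 and day 5. Inhibition = {1 − [(Ap − A0p)/(Ac − A0c)]} × 100. Means of two experiments.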

[2] = target: Triosephosphate isomerase, glycosomal (Trypanosoma cruzi) (UniProt P52270); experiment: Inhibition of Trypanosoma cruzi triosephosphate isomerase at 400 uM after 2 hrs
Sequence of Triosephosphate isomerase, glycosomal (Trypanosoma cruzi) (P52270 whole entry): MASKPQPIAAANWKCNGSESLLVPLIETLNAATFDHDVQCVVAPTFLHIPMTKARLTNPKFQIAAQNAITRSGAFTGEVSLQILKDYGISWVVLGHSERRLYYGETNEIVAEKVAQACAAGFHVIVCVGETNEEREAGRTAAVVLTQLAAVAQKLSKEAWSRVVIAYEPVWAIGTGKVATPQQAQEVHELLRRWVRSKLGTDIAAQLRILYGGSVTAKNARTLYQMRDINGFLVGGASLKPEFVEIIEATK
Outline: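 Recombinant E. coli-expressed enzyme, dialyzed into 100 mM triethanolamine/10 mM EDTA pH 7.4, was incubated with compound (DMSO stock) in 100 mM triethanolamine, 10 mM EDTA, pH 7.4, 10% DMSO at 36 °C for 2 h. An aliquot was then assayed for activity (glyceraldehyde 3-phosphate to dihydroxyacetone phosphate, α-glycerol phosphate dehydrogenase-coupled) with 5 ng enzyme. Irreversible inhibition was scored as loss of activity; means of two experiments.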

[3] = Selectivity for Trypanosoma cruzi triosephosphate isomerase over human triosephosphate isomerase

Structure (SMILES) | Activity [1] | inhibition [2] [%] | Ratio [3]
O=C(/C=C/c1ccc2c(c1)OCO2)c1ccccc1O | Active | 29 | > 4
C=CCNC(=S)N/N=C/c1ccc([N+](=O)[O-])o1 | Active | 6 | > 4
N#Cc1c2ccccc2[n+]([O-])n1-c1ccc([N+](=O)[O-])cc1 | Active | 29 | > 4
Cc1ccc2c(c1)=[N+]([O-])C1(CCCC1)[N+]=2[O-] | Active | 27 | > 4
Cc1nnsc1CO | Active | 29 | > 4
O=C(NCCc1ccccc1)N/N=C/c1ccc2no[n+]([O-])c2c1 | Active | 38 | > 4
C/C(=C\c1ccc(N(C)C)cc1)[N+](=O)[O-] | Active | 24 | > 4
Cc1nnc[n+]([O-])c1/C=C/c1ccc(Cl)cc1 | Active | 15 | > 4
CSc1ccc(/C=C/C(=O)c2ccccc2)cc1 | Active | 14 | > 4
[O-][n+]1onc2ccc(C=Cc3ccc(Br)cc3)cc21 | Active | 22 | > 4
[O-][n+]1onc2ccc(C=Cc3ccc(C(F)(F)F)cc3)cc21 | Active | 33 | > 4
[O-][n+]1onc2ccc(CN3CCN(C/C=C/c4ccccc4)CC3)cc21 | Active | 0 | > 4
[O-][n+]1onc(-c2ccccc2)c1CN1CCSCC1 | Active | 47 | > 4
CCCCCCCNC(=O)N/N=C/c1ccc([N+](=O)[O-])o1 | Active | 60 | > 4
CCCCCCOC(=O)N/N=C/C=C/c1ccc([N+](=O)[O-])o1 | Active | 39 | > 4
O=C(CN1C(=O)c2ccccc2C1=O)c1ccccc1 | Active | 0 | > 4
CC(=O)CN1C(=O)c2ccccc2C1=O | Active | 30 | > 4
O=c1c2cc([N+](=O)[O-])ccc2n2n1CCOCC2 | Active | 12 | > 4
NC(=O)N/N=C/c1ccc2no[n+]([O-])c2c1 | Active | 73 | > 4
COCCNC(=O)N/N=C/c1ccc([N+](=O)[O-])s1 | Active | 15 | > 4
C=CCNC(=S)N/N=C/C=C/c1ccc([N+](=O)[O-])s1 | Active | 26 | > 4
C=CCNC(=S)N/N=C/c1ccc2c(c1)=[N+]([O-])C(C)(C)[N+]=2[O-] | Active | 33 | > 4
Nc1ccc2c(c1)[n+]([O-])c1cc(Cl)ccc1[n+]2[O-] | Active | 64 | > 4

Structure (SMILES) | Activity [1] | inhibition [2] [%] | Ratio [3]
CNC(=S)N/N=C/c1ccc([N+](=O)[O-])o1 | Active | 22 | > 4
Cc1nnc[n+]([O-])c1/C=C/c1ccc([N+](=O)[O-])o1 | Active | 38 | > 4
[O-][n+]1onc2ccc(CSCCO)cc21 | Active | 0 | > 4
CCOC(=O)CN(Cc1ccc(OC)cc1)c1ccc([N+](=O)[O-])cc1[N+](=O)[O-] | Active | 10 | > 4
O=[N+]([O-])c1ccc2c(c1)c(OCc1ccccc1)nn2CCCCCN1CCCCC1 | Active | 0 | > 4
CCOC(=O)c1c(-c2ccccc2)[n+]([O-])c2ccc(CN3CCN(C/C=C/c4ccccc4)CC3)cc2[n+]1[O-] | Active | 12 | > 4
[O-][N+]1=c2ccc(Br)cc2=[N+]([O-])C12CCCC2 | Active | 23 | > 4
COc1ccc(NCc2c(-c3ccccc3)no[n+]2[O-])cc1 | Active | 39 | > 4
[O-][N+]1=c2ccc(/C=N/O)cc2=[N+]([O-])C12CCCC2 | Active | 2 | > 4
COc1ccc(/C=C/c2c(C)[n+]([O-])nc[n+]2[O-])cc1 | Active | 27 | > 4
O=[N+]([O-])c1ccc2c(c1)[n+]([O-])c1n2CCOC1 | Active | 14 | > 4
NC1=NS(=O)(=O)N=C(N)C1 | Active | 0 | > 4
Oc1ccc(N/C(S)=N/c2ccccc2)cc1 | Active | 24 | > 4
COC(=O)N/N=C/c1c(C)no[n+]1[O-] | Active | 2 | > 4
Cc1ccc(S(=O)(=O)NCc2ccco2)cc1 | Active | 8 | > 4
O=c1c2cc([N+](=O)[O-])ccc2n2n1CCCCC2 | Active | 4 | > 4
NS(=O)(=O)NCc1ccccc1 | Active | 0 | > 4
Cc1c(/C=C/c2ccc(N(C)C)cc2)[n+]([O-])cn[n+]1[O-] | Active | 26 | > 4
CCCCNC(=O)/C=C/c1ccc([N+](=O)[O-])o1 | Active | 25 | > 4
Cc1c(C=O)no[n+]1[O-] | Active | 27 | > 4
O=C(O)c1ccc(-c2nsc(CO)n2)cc1 | Active | 15 | > 4
CCCCCCNC(=O)N/N=C/c1ccc([N+](=O)[O-])s1 | Active | 14 | > 4
CCCCCCOC(=O)N/N=C/c1no[n+]([O-])c1C | Active | 17 | > 4

Structure (SMILES) | Activity [1] | inhibition [2] [%] | Ratio [3]
O=S(=O)(/C=C/c1ccc2no[n+]([O-])c2c1)c1ccc(F)cc1 | Active | 15 | > 4
COCCNC(=O)/C=C/c1ccc([N+](=O)[O-])o1 | Active | 0 | > 4
C=CCNC(=S)N/N=C/C=C/c1ccc([N+](=O)[O-])o1 | Active | 12 | > 4
CCNC(=S)N/N=C/C=C/c1ccc([N+](=O)[O-])o1 | Active | 21 | > 4
Cc1nnc[n+]([O-])c1/C=C/c1ccc(N(C)C)cc1 | Active | 8 | > 4
Cn1c2ccc(Cl)cc2c(-c2ccccc2)[n+]1[O-] | Active | 16 | > 4
Cc1ccc(-n2cc(C)[n+]([O-])c2)cc1 | Active | 13 | > 4
C=CCNC(=S)N/N=C/c1cccs1 | Active | 2 | > 4
O=Cc1cccc(OCCCN2C(=O)c3ccccc3C2=O)c1 | Active | 0 | > 4
CN(C)CCCNS(=O)(=O)NCCCN(C)C | Active | 0 | > 4
O=[N+]([O-])c1ccc2c(c1)c(OCc1ccccc1)nn2CCOCCN1CCSCC1 | Active | 12 | > 4
COCCNC(=O)N/N=C/C=C/c1ccc([N+](=O)[O-])o1 | Active | 0 | > 4
CCCCCCN/N=C/c1no[n+]([O-])c1C | Active | 55 | > 4
C=C(C)CNC(=O)N/N=C/c1ccc([N+](=O)[O-])o1 | Active | 6 | > 4
CCCCCCCCOC(=O)N/N=C/C=C/c1ccc([N+](=O)[O-])o1 | Active | 0 | > 4
O=C(Oc1ccccc1)N1CCOCC1 | Active | 26 | > 4
COc1ccc(C(=O)/C=C/c2ccc3no[n+]([O-])c3c2)cc1 | Active | 45 | > 4
O=C(CCl)Oc1ccc2c(c1)[n+]([O-])c1cc(Br)ccc1[n+]2[O-] | Active | 50 | > 4
[O-][n+]1onc2ccc(CBr)cc21 | Active | 10 | > 4
O=C1C(=Cc2ccc([N+](=O)[O-])s2)C(=O)N(C2CCCCC2)S(=O)(=O)N1C1CCCCC1 | Active | 49 | > 4
[O-][n+]1onc2ccc(/C=N/NC(=S)Nc3ccccc3)cc21 | Active | 60 | > 4
[O-][n+]1onc2ccc(C=Cc3ccccc3F)cc21 | Active | 9 | > 4
